Measurements reported in ChEMBL document CHEMBL4130613, “Identification and Proposed Relative and Absolute Configurations of Niphimycins C-E from the Marine-Derived Streptomyces sp. IMB7-145 by Genomic Analysis” (J Nat Prod, 2018).
Values after ≈ are worked out from the molar mass of the structure shown. Active and inactive are the calls of the source. The rule behind the calls is not given here.

Experiments:
[1] = test system: Staphylococcus epidermidis; experiment: Antibacterial activity against methicillin-resistant Staphylococcus epidermidis 12-8 after 18 hrs by agar dilution method; format: functional
Staphylococcus aureus [2] = experiment: Antibacterial activity against methicillin-resistant Staphylococcus aureus ATCC 33591 after 18 hrs by agar dilution method; format: functional
Staphylococcus aureus [3] = experiment: Antibacterial activity against methicillin-resistant Staphylococcus aureus 12-33 after 18 hrs by agar dilution method; format: functional
Enterococcus faecalis [4] = experiment: Antibacterial activity against vancomycin-resistant Enterococcus faecalis ATCC 51299 after 18 hrs by agar dilution method; format: functional
Enterococcus faecalis [5] = experiment: Antibacterial activity against vancomycin-resistant Enterococcus faecalis 09-9 after 18 hrs by agar dilution method; format: functional
Enterococcus faecium [6] = experiment: Antibacterial activity against vancomycin-resistant Enterococcus faecium ATCC 700221 after 18 hrs by agar dilution method; format: functional
Enterococcus faecium [7] = experiment: Antibacterial activity against vancomycin-resistant Enterococcus faecium 12-1 after 18 hrs by agar dilution method; format: functional
Candida albicans = experiment: Antifungal activity against Candida albicans ATCC 10231 after 18 hrs by agar dilution method; format: functional; settings: ATCC 10231, 18 h
Escherichia coli [8] = experiment: Antibacterial activity against extended-spectrum beta-lactamase-negative Escherichia coli ATCC 25922 after 18 hrs by agar dilution method; format: functional; settings: ATCC 25922, 18 h
Escherichia coli [9] = experiment: Antibacterial activity against extended-spectrum beta-lactamase-negative Escherichia coli 1515 after 18 hrs by agar dilution method; format: functional; settings: Escherichia coli, 1515, 18 h
Escherichia coli [10] = experiment: Antibacterial activity against extended-spectrum beta-lactamase-negative Escherichia coli 12-14 after 18 hrs by agar dilution method; format: functional; settings: 12-14, 18 h
Escherichia coli [11] = experiment: Antibacterial activity against extended-spectrum beta-lactamase-positive Escherichia coli 12-15 after 18 hrs by agar dilution method; format: functional; settings: 12-15, 18 h
Klebsiella pneumoniae [12] = experiment: Antibacterial activity against extended-spectrum beta-lactamase-positive Klebsiella pneumoniae ATCC 700603 after 18 hrs by agar dilution method; format: functional; settings: Klebsiella pneumoniae, 700603, 18 h
Klebsiella pneumoniae [13] = experiment: Antibacterial activity against extended-spectrum beta-lactamase-negative Klebsiella pneumoniae 7 after 18 hrs by agar dilution method; format: functional; settings: Klebsiella pneumoniae, 7, 18 h
Klebsiella pneumoniae [14] = experiment: Antibacterial activity against NDM-1 positive Klebsiella pneumoniae ATCC BAA-2146 after 18 hrs by agar dilution method; format: functional; settings: ATCC BAA-2146, 18 h
Klebsiella pneumoniae [15] = experiment: Antibacterial activity against extended-spectrum beta-lactamase-negative Klebsiella pneumoniae 12-4 after 18 hrs by agar dilution method; format: functional; settings: 12-4, 18 h
Klebsiella pneumoniae [16] = experiment: Antibacterial activity against extended-spectrum beta-lactamase-positive Klebsiella pneumoniae 12-8 after 18 hrs by agar dilution method; format: functional; settings: 12-8, 18 h
Pseudomonas aeruginosa [17] = experiment: Antibacterial activity against Pseudomonas aeruginosa ATCC 27853 after 18 hrs by agar dilution method; format: functional; settings: ATCC 27853, 18 h
Pseudomonas aeruginosa [18] = experiment: Antibacterial activity against Pseudomonas aeruginosa PAO1 after 18 hrs by agar dilution method; format: functional; settings: PAO1, 18 h
Pseudomonas aeruginosa [19] = experiment: Antibacterial activity against Pseudomonas aeruginosa 12-16 after 18 hrs by agar dilution method; format: functional; settings: 12-16, 18 h
[20] = test system: Acinetobacter calcoaceticus; experiment: Antibacterial activity against Acinetobacter calcoaceticus ATCC 19606 after 18 hrs by agar dilution method; format: functional; settings: ATCC 19606, 18 h
Enterobacter cloacae = experiment: Antibacterial activity against Enterobacter cloacae ATCC 43560 after 18 hrs by agar dilution method; format: functional; settings: ATCC 43560, 18 h
Klebsiella aerogenes = experiment: Antibacterial activity against Enterobacter aerogenes ATCC 13048 after 18 hrs by agar dilution method; format: functional; settings: ATCC 13048, 18 h
Serratia marcescens = experiment: Antibacterial activity against Serratia marcescens ATCC 21074 after 18 hrs by agar dilution method; format: functional; settings: ATCC 21074, 18 h
Morganella morganii = experiment: Antibacterial activity against Morganella morganii ATCC 25830 after 18 hrs by agar dilution method; format: functional; settings: ATCC 25830, 18 h
Providencia rettgeri = experiment: Antibacterial activity against Providencia rettgeri ATCC 31052 after 18 hrs by agar dilution method; format: functional; settings: ATCC 31052, 18 h
Proteus vulgaris = experiment: Antibacterial activity against Proteus vulgaris ATCC 29905 after 18 hrs by agar dilution method; format: functional; settings: ATCC 29905, 18 h
Proteus mirabilis = experiment: Antibacterial activity against Proteus mirabilis 12-6 after 18 hrs by agar dilution method; format: functional; settings: 12-6, 18 h
[21] = test system: Stenotrophomonas maltophilia; experiment: Antibacterial activity against Stenotrophomonas maltophilia ATCC 13636 after 18 hrs by agar dilution method; format: functional; settings: ATCC 13636, 18 h
Citrobacter freundii = experiment: Antibacterial activity against Citrobacter freundii ATCC 43864 after 18 hrs by agar dilution method; format: functional; settings: ATCC 43864, 18 h
HeLa = experiment: Cytotoxicity against human HeLa cells after 48 hrs by SRB assay; format: functional, cell-based
Summary of the method: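 HeLa human cervical carcinoma cells obtained from ATCC. Cytotoxicity was read by sulforhodamine B staining following an earlier published protocol, with doxorubicin hydrochloride as positive control. Values are reported as IC50.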

SMILES | Activity [1] | Activity (Staphylococcus aureus [2]) | Activity (Staphylococcus aureus [3]) | Activity (Enterococcus faecalis [4]) | Activity (Enterococcus faecalis [5]) | Activity (Enterococcus faecium [6]) | Activity (Enterococcus faecium [7]) | MIC (Candida albicans) [µg/mL] | MIC (Escherichia coli [8]) [µg/mL] | MIC (Escherichia coli [9]) [µg/mL] | MIC (Escherichia coli [10]) [µg/mL] | MIC (Escherichia coli [11]) [µg/mL] | MIC (Klebsiella pneumoniae [12]) [µg/mL] | MIC (Klebsiella pneumoniae [13]) [µg/mL] | MIC (Klebsiella pneumoniae [14]) [µg/mL] | MIC (Klebsiella pneumoniae [15]) [µg/mL] | MIC (Klebsiella pneumoniae [16]) [µg/mL] | MIC (Pseudomonas aeruginosa [17]) [µg/mL] | MIC (Pseudomonas aeruginosa [18]) [µg/mL] | MIC (Pseudomonas aeruginosa [19]) [µg/mL] | also measured
CNC(=N)NCCC/C=C/CCC[C@H](C)C[C@H](C)[C@H]1OC(=O)[C@H](C)[C@H](O)/C=C/[C@H](C)[C@H](O)C[C@H](O)[C@H](C)[C@@H](O)CC[C@H](C)[C@H](O)CC(O)[C@H](O)[C@@H](O)C[C@H](O)C[C@@H](O)C[C@H](O)C[C@@H](O)[C@H](C)[C@H](O)/C=C/C=C/[C@@H]1C (some centres undefined) | Active | Active | Active | Active | Active | Active | Active | 8 to 32 (≈ 7.56 to 30.2 µM) | > 64 | > 64 | > 64 | > 64 | > 64 | > 64 | > 64 | > 64 | > 64 | > 64 | > 64 | > 64 | MIC [20]: > 64 µg/mL; MIC (Enterobacter cloacae): > 64 µg/mL; MIC (Klebsiella aerogenes): > 64 µg/mL; MIC (Serratia marcescens): > 64 µg/mL; MIC (Morganella morganii): > 64 µg/mL; MIC (Providencia rettgeri): > 64 µg/mL; MIC (Proteus vulgaris): > 64 µg/mL; MIC (Proteus mirabilis): > 64 µg/mL; MIC [21]: > 64 µg/mL; MIC (Citrobacter freundii): > 64 µg/mL; IC50 (HeLa): > 10 µM
CNC(=N)NCCC/C=C/CCC[C@H](C)C[C@H](C)[C@H]1OC(=O)[C@H](C)[C@H](O)/C=C/[C@H](C)[C@H](O)C[C@H](O)[C@H](C)[C@@H](O)CC[C@H](C)[C@H](O)C[C@]2(O)O[C@H](C[C@@H](OC(=O)CC(=O)O)C[C@H](O)C[C@@H](O)[C@H](C)[C@H](O)/C=C/C=C/[C@@H]1C)C[C@H](OC(=O)CC(=O)O)[C@H]2O | Active | Active | Active | Active | Active | Active | Active | 8 to 32 (≈ 6.51 to 26 µM) | > 64 | > 64 | > 64 | > 64 | > 64 | > 64 | > 64 | > 64 | > 64 | > 64 | > 64 | > 64 | MIC [20]: > 64 µg/mL; MIC (Enterobacter cloacae): > 64 µg/mL; MIC (Klebsiella aerogenes): > 64 µg/mL; MIC (Serratia marcescens): > 64 µg/mL; MIC (Morganella morganii): > 64 µg/mL; MIC (Providencia rettgeri): > 64 µg/mL; MIC (Proteus vulgaris): > 64 µg/mL; MIC (Proteus mirabilis): > 64 µg/mL; MIC [21]: > 64 µg/mL; MIC (Citrobacter freundii): > 64 µg/mL; IC50 (HeLa): 3 to 9 µM
CNC(=N)NCCC/C=C/CCC[C@H](C)C[C@H](C)[C@@H](O)[C@@H](C)/C=C/C=C/[C@@H](O)[C@@H](C)[C@H](O)C[C@@H](O)C[C@H](O)C[C@@H](O)C[C@H](O)[C@@H](O)C(O)C[C@@H](O)[C@@H](C)CC[C@H](O)[C@@H](C)[C@@H](O)C[C@@H](O)[C@@H](C)/C=C/[C@@H](O)[C@@H](C)C(=O)O (some centres undefined) | Active | Active | Active | Active | Active | Active | Active | 8 to 32 (≈ 7.43 to 29.7 µM) | > 64 | > 64 | > 64 | > 64 | > 64 | > 64 | > 64 | > 64 | > 64 | > 64 | > 64 | > 64 | MIC [20]: > 64 µg/mL; MIC (Enterobacter cloacae): > 64 µg/mL; MIC (Klebsiella aerogenes): > 64 µg/mL; MIC (Serratia marcescens): > 64 µg/mL; MIC (Morganella morganii): > 64 µg/mL; MIC (Providencia rettgeri): > 64 µg/mL; MIC (Proteus vulgaris): > 64 µg/mL; MIC (Proteus mirabilis): > 64 µg/mL; MIC [21]: > 64 µg/mL; MIC (Citrobacter freundii): > 64 µg/mL; IC50 (HeLa): > 10 µM
CNC(=N)NCCC/C=C/CCC[C@H](C)C[C@H](C)[C@H]1OC(=O)[C@H](C)[C@H](O)/C=C/[C@H](C)[C@H](O)C[C@H](O)[C@H](C)[C@@H](O)CC[C@H](C)[C@H](O)C[C@]2(O)O[C@H](C[C@@H](O)C[C@H](OC(=O)CC(=O)O)C[C@@H](O)[C@H](C)[C@H](O)/C=C/C=C/[C@@H]1C)C[C@H](OC(=O)CC(=O)O)[C@H]2O | Active | Active | Active | Active | Active | Active | Active | 8 to 32 (≈ 6.51 to 26 µM) | > 64 | > 64 | > 64 | > 64 | > 64 | > 64 | > 64 | > 64 | > 64 | > 64 | > 64 | > 64 | MIC [20]: > 64 µg/mL; MIC (Enterobacter cloacae): > 64 µg/mL; MIC (Klebsiella aerogenes): > 64 µg/mL; MIC (Serratia marcescens): > 64 µg/mL; MIC (Morganella morganii): > 64 µg/mL; MIC (Providencia rettgeri): > 64 µg/mL; MIC (Proteus vulgaris): > 64 µg/mL; MIC (Proteus mirabilis): > 64 µg/mL; MIC [21]: > 64 µg/mL; MIC (Citrobacter freundii): > 64 µg/mL; IC50 (HeLa): > 10 µM
